The source made the active and inactive calls.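 How the source made its calls, unless noted: active means GFP response above 150% of the DMSO level; inconclusive means fewer than 70 events counted for a yeast strain; inactive means the rest.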

The nature of test [1]: RPL19A-GFP modulators, yeast TOR pathway, confirmation, cell-based, S. cerevisiae, flow cytometry, cherry picks, mother/daughter gates (AID 2270;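 active means GFP response below 50% of the DMSO control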). Conditions: S. cerevisiae RPL19A-GFP strain, 3 h, at 10 µM, stronger effect = lower value, 100 = same GFP as DMSO wells. Background: In flow cytometry, cells or beads pass a laser one at a time.
Test [2] is described as follows: LAP4-GFP expression modulators in yeast, confirmation, cell-based, cherry picks, flow cytometry, mother/daughter gates (AID 2271;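 active means GFP response above 150% of the DMSO control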;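 further: ratio of sample to DMSO plate mean so 100% equals DMSO level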). The settings on record: S. cerevisiae LAP4-GFP strain, 3 h, at 10 µM, stronger effect = higher value, 100 means same as DMSO control. The procedure, abridged:
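Test system: GFP-fusion yeast strain / Amount: 0.2 OD600 cells / Buffer or medium: SC medium / Dosing: 10 µM single dose / Incubation: compound exposure 3 h at 30 °C, end-over-end rotation / Detection: HT flow cytometry, GFP fluorescence channel / Evaluation: median GFP fluorescence as percent of plate-mean DMSO wells / Control set: DMSO-only negative wells, rapamycin 400 ng/mL positive wells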

Test [3] in a line: modulators of MEP2-GFP levels in yeast, confirmation, S. cerevisiae, flow cytometry GFP, cherry picks (AID 2272;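 active means GFP response above 150% of the DMSO control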;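 further: ratio of well signal to plate DMSO mean so 100% equals DMSO level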). Conditions: S. cerevisiae MEP2-GFP strain, 3 h, at 10 µM, stronger effect = higher value.
Test [4] is described as follows: AGP1-GFP expression modulators, hit retest, confirmation, cell-based, flow cytometry, S. cerevisiae, cherry picks (AID 2273).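 Further: median GFP channel fluorescence over the whole cell population gate.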 The settings on record: S. cerevisiae AGP1-GFP strain, 3 h, at 10 µM.
The nature of test [5]: modulators of CIT2-GFP expression in yeast, confirmation, S. cerevisiae, GFP fusion, cherry picks, mother/daughter gates (AID 2274). The settings on record: S. cerevisiae CIT2-GFP strain, flow cytometry, 3 h, at 10 µM, stronger effect = higher value.
[6] abbreviates: measured here: daughter cell gate.
Setting [7] is: measured here: mother cell gate.
Where [8] appears, read: measured here: daughter cell gate response.
[9] abbreviates: measured here: mother cell gate response.

`O=C(Nc1nc(-c2ccccc2Cl)cs1)c1cccnc1`: the GFP response vs DMSO in test [1] was 100% (inactive); in test [1] (setting [6]), 94.7%; in test [1] (setting [7]), 99.2%; in test [3], 100% (inactive). For the same molecule, the GFP response relative to DMSO in test [2] was 97.4% (inactive); in test [2] (setting [8]), 95.6%; in test [2] (setting [9]), 99.3%. For the same molecule, the GFP response, % of DMSO in test [4] was 89.1% (inactive); in test [5], 99.1% (inactive); in test [5] (setting [6]), 94.8%; in test [5] (setting [7]) it was 97.7%.

For `Cc1cccc(CN2CCSc3sccc3C2=O)c1`, the GFP response vs DMSO in test [1] was 96.8% (inactive); in test [1] (setting [6]) it was 95.7%; in test [1] (setting [7]), 96.5%; in test [3], 131% (inactive). Also, the GFP response relative to DMSO in test [2] is 125% (inactive); in test [2] (setting [8]) it was 127%; in test [2] (setting [9]), 126%. In addition, the GFP response, % of DMSO in test [4] was 98.2% (inactive); in test [5], 112% (inactive); in test [5] (setting [6]), 114%; in test [5] (setting [7]) it was 109%.

As to `Cc1cc(NC(=O)c2ccc3c(c2)OCCO3)ccc1NC(=O)c1cc2ccccc2o1`, the GFP response vs DMSO in test [1] was 97.6% (inactive); in test [1] (setting [6]), 99.5%; in test [1] (setting [7]) it was 96.5%; in test [3], 103% (inactive). Moreover, the GFP response relative to DMSO is 89.4% (inactive) in test [2], 89.8% in test [2] (setting [8]) and 91.3% in test [2] (setting [9]). The GFP response, % of DMSO in test [4] is 93.2% (inactive); in test [5], 95.8% (inactive); in test [5] (setting [6]), 97.6%; in test [5] (setting [7]), 97.1%.

With `CN(C)c1ccc(/C=N/NC(=O)c2ccc(Cl)cc2)cc1`, the GFP response vs DMSO is 98% (inactive) in test [1], 97% in test [1] (setting [6]), 97.4% in test [1] (setting [7]) and 102% (inactive) in test [3]. Further, the GFP response relative to DMSO is 102% (inactive) in test [2], 97.9% in test [2] (setting [8]) and 103% in test [2] (setting [9]). The GFP response, % of DMSO in test [4] was 100% (inactive); in test [5] it was 97.8% (inactive); in test [5] (setting [6]), 98.3%; in test [5] (setting [7]), 95.6%.

Take `CCOc1cc(-c2noc(-c3cccnc3)n2)ccc1OC`: the GFP response vs DMSO in test [1] was 95.8% (inactive); in test [1] (setting [6]), 94.7%; in test [1] (setting [7]), 95%; in test [3], 103% (inactive). For the same molecule, the values for the GFP response relative to DMSO in test [2], in test [2] (setting [8]) and in test [2] (setting [9]) were 98.9% (inactive), 99% and 100%, respectively. The GFP response, % of DMSO in test [4] was 100% (inactive); in test [5] it was 106% (inactive); in test [5] (setting [6]), 103%; in test [5] (setting [7]), 106%.

`CCOC(=O)c1ccc(NC(=O)CCc2nc(-c3ccccc3Cl)no2)cc1`: the GFP response vs DMSO was 101% (inactive) in test [1], 100% in test [1] (setting [6]), 102% in test [1] (setting [7]) and 108% (inactive) in test [3]. The GFP response relative to DMSO was 103% (inactive) in test [2], 101% in test [2] (setting [8]) and 103% in test [2] (setting [9]). For the same molecule, the GFP response, % of DMSO in test [4] was 97.5% (inactive); in test [5] it was 101% (inactive); in test [5] (setting [6]), 102%; in test [5] (setting [7]), 98%.

For the molecule `CCc1nnc(NC(=O)c2nc(S(=O)(=O)Cc3cccc(C)c3)ncc2Cl)s1`, the GFP response vs DMSO in test [1] was 93.9% (inactive); in test [1] (setting [6]) it was 93.1%; in test [1] (setting [7]), 92.7%; in test [3] it was 104% (inactive). Also, the figures for the GFP response relative to DMSO in test [2], in test [2] (setting [8]) and in test [2] (setting [9]) were 105% (inactive), 102% and 102%, respectively. The GFP response, % of DMSO was 105% (inactive) in test [4], 99.3% (inactive) in test [5], 100% in test [5] (setting [6]) and 98% in test [5] (setting [7]).

`NC(=O)COc1ccc(C(=O)/C=C2/C(=O)Nc3ccccc32)cc1`: the GFP response vs DMSO in test [1] is 94% (inactive); in test [1] (setting [6]) it was 93.4%; in test [1] (setting [7]) it was 81%; in test [3] it was 94.1% (inactive). For the same molecule, the GFP response relative to DMSO in test [2] is 95.4% (inactive); in test [2] (setting [8]), 91.2%; in test [2] (setting [9]), 96.1%. Also, the GFP response, % of DMSO was 107% (inactive) in test [4], 101% (inactive) in test [5], 103% in test [5] (setting [6]) and 101% in test [5] (setting [7]).

Take `Cc1noc2ncnc(Sc3ccc(Cl)cc3)c12`: the GFP response vs DMSO in test [1] is 96.6% (inactive); in test [1] (setting [6]), 94.9%; in test [1] (setting [7]), 97.2%; in test [3], 102% (inactive). Besides, the GFP response relative to DMSO is 140% (inactive) in test [2], 130% in test [2] (setting [8]) and 141% in test [2] (setting [9]). Also, the GFP response, % of DMSO in test [4] is 94.7% (inactive); in test [5] it was 104% (inactive); in test [5] (setting [6]), 101%; in test [5] (setting [7]), 102%.

As to `CC(C)COC(=O)NCC12C=CC(O1)C1C(=O)N(c3ccc(Cl)cc3)C(=O)C12` (centres undefined), the GFP response vs DMSO in test [1] was 99.6% (inactive); in test [1] (setting [6]), 99.5%; in test [1] (setting [7]), 98.4%; in test [3] it was 106% (inactive). Moreover, the GFP response relative to DMSO in test [2] is 98.9% (inactive); in test [2] (setting [8]), 101%; in test [2] (setting [9]), 99.5%. Further, the GFP response, % of DMSO is 107% (inactive) in test [4], 101% (inactive) in test [5], 101% in test [5] (setting [6]) and 102% in test [5] (setting [7]).

As for `CCc1nnc(NC(=O)c2ccc(S(=O)(=O)N(CC(C)C)CC(C)C)cc2)o1`, the GFP response vs DMSO is 101% (inactive) in test [1], 97.6% in test [1] (setting [6]), 102% in test [1] (setting [7]) and 101% (inactive) in test [3]. Further, the GFP response relative to DMSO was 98.2% (inactive) in test [2], 97.5% in test [2] (setting [8]) and 97.3% in test [2] (setting [9]). Besides, the GFP response, % of DMSO in test [4] was 100% (inactive); in test [5] it was 102% (inactive); in test [5] (setting [6]), 103%; in test [5] (setting [7]), 101%.

Take `Cc1nc(SC2CC(=O)N(c3ccccc3)C2=O)nc2c1CCCC2` (centres undefined): the GFP response vs DMSO was 95.4% (inactive) in test [1], 95.9% in test [1] (setting [6]), 95.8% in test [1] (setting [7]) and 96.2% (inactive) in test [3]. In addition, the GFP response relative to DMSO is 97.9% (inactive) in test [2], 97.6% in test [2] (setting [8]) and 97.2% in test [2] (setting [9]). Also, the GFP response, % of DMSO in test [4] was 93.1% (inactive); in test [5], 101% (inactive); in test [5] (setting [6]) it was 101%; in test [5] (setting [7]), 99.7%.

Turning to `O=C(COc1ccccc1)Nc1c2c(nn1-c1ccccc1)CS(=O)C2` (centres undefined), the GFP response vs DMSO is 97.1% (inactive) in test [1], 96.4% in test [1] (setting [6]), 96.5% in test [1] (setting [7]) and 103% (inactive) in test [3]. The GFP response relative to DMSO was 97.7% (inactive) in test [2], 99% in test [2] (setting [8]) and 96.4% in test [2] (setting [9]). The GFP response, % of DMSO is 104% (inactive) in test [4], 98.6% (inactive) in test [5], 97.6% in test [5] (setting [6]) and 100% in test [5] (setting [7]).

With `COc1cccc(N=Nc2ccc3cccnc3c2O)c1`, the GFP response vs DMSO in test [1] was 99.8% (inactive); in test [1] (setting [6]), 97.6%; in test [1] (setting [7]), 101%; in test [3] it was 120% (inactive). The GFP response relative to DMSO was 147% (inactive) in test [2], 140% in test [2] (setting [8]) and 146% in test [2] (setting [9]). The GFP response, % of DMSO is 93.2% (inactive) in test [4], 98.8% (inactive) in test [5], 103% in test [5] (setting [6]) and 96.8% in test [5] (setting [7]).

For the origin of these results see PubChem BioAssay.
